Test results: ChEMBL document CHEMBL1125117, “Substituted 1,3-dihydro-2H-pyrrolo[2,3-b]pyridin-2-ones as potential antiinflammatory agents” (1990)

Assays:
Rattus norvegicus [1] = assay: In vivo antiinflammatory activity against edema formation in the injected(primary) paw of the rat(before edema stimulation) at dose 25 mg/kg; format: functional
In short: (§1)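 Adjuvant arthritis in rats, prophylactic regimen. Oral dosing began 1 h before challenge and continued for 21 consecutive days. Heat-killed M. tuberculosis in paraffin oil (6 mg/mL), 0.1 mL injected into the left hind paw, with methylcellulose-treated controls. Both hind paw volumes measured by plethysmograph on day 21. Reported as % change relative to control.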

Rattus norvegicus [2] = assay: In vivo effect on prostaglandin and leukotriene mediated production in rat pleural cavity was assessed by the inhibition of cell influx in 5-lipoxygenase/ cyclooxygenase at dose 40 mg/kg; format: functional
In short: (§2)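 Rat reversed passive Arthus pleurisy, oral dosing 1 h before challenge. BSA given iv (5 mg), then rabbit anti-BSA IgG intrapleurally 30 min later. At 4 h, exudate was collected into indomethacin/NDGA and its volume recorded. Neutrophils were counted by Coulter counter. TXB2 and LTE4 in ethanol-extracted supernatant were measured by RIA with tritiated recovery spikes. Reported as % inhibition versus control.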

Rattus norvegicus [3] = assay: In vivo effect on prostaglandin and leukotriene mediated production in rat pleural cavity was assessed by the inhibition of fluid volume in 5-lipoxygenase/ cyclooxygenase at dose 40 mg/kg; format: functional; in short: as §2
Rattus norvegicus [4] = assay: In vivo inhibitory activity against fluid in reverse passive Arthus reaction (RPAR) assay at dose 25 mg/kg in the pleural cavity of rats.; format: functional
In short: (§3)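 Male rats, five per group, dosed orally 1 h before iv BSA antigen (5 mg). Rabbit anti-BSA IgG (0.5 mg) given intrapleurally 30 min later. At 4 h, pleural exudate volume was measured and neutrophils counted (Coulter) after saline-EDTA lavage. Reported as % reduction in cells and fluid relative to control.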

Rattus norvegicus [5] = assay: In vivo antiinflammatory activity against edema formation in the noninjected(secondary) paw of the rat (before edema stimulation) at dose 25 mg/kg; format: functional; in short: as §1
Rattus norvegicus [6] = assay: In vivo effect on prostaglandin and leukotriene mediated production in rat pleural cavity was assessed by the inhibition of TXB2 in 5-lipoxygenase/ cyclooxygenase at dose 40 mg/kg; format: functional; in short: as §2
[7] = molecular target: T1, Polyunsaturated fatty acid 5-lipoxygenase (Homo sapiens) (UniProt P09917); assay: In vitro inhibitory activity against 5-lipoxygenase in human polymorphonuclear (PMN) cells; settings: concentration not given here
T1 sequence (whole entry): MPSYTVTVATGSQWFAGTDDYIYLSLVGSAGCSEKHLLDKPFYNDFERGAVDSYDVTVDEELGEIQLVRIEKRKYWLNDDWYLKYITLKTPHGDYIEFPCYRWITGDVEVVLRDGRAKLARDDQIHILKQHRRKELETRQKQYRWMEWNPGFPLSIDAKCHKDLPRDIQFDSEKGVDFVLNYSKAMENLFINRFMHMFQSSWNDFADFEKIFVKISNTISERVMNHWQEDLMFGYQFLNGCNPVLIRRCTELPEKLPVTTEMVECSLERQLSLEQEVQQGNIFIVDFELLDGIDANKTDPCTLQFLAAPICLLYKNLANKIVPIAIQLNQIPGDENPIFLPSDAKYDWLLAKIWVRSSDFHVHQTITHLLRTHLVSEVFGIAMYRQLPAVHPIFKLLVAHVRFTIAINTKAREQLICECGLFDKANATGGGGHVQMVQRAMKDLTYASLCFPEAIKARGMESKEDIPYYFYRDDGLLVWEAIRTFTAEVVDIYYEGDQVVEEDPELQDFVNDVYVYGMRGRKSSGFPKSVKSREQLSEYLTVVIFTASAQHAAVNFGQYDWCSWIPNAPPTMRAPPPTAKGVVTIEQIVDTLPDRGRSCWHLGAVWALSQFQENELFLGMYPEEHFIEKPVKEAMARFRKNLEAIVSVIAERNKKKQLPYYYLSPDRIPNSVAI
In short: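 Human PMN neutrophils (2×10^7 cells/mL) in HEPES buffer with 1 mM CaCl2, preincubated 4 min with test compound in DMSO vehicle. Then stimulated with [14C]arachidonic acid plus calcium ionophore A23187 for 5 min and stopped with methanol. 5-HETE was quantitated by HPLC. Reported as % inhibition versus vehicle, tested at 15 μM.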

Rattus norvegicus [8] = assay: In vivo inhibitory activity against cells in reverse passive Arthus reaction (RPAR) assay at dose 25 mg/kg in the pleural cavity of rats.; format: functional; in short: as §3
Rattus norvegicus [9] = assay: In vivo effect on prostaglandin and leukotriene mediated production in rat pleural cavity was assessed by the inhibition of LTE4 in 5-lipoxygenase/ cyclooxygenase at dose 40 mg/kg
[10] = molecular target: Cyclooxygenase (Homo sapiens) (UniProt P35354+P23219); assay: In vitro inhibitory activity against Prostaglandin G/H synthase in human platelets; design: concentration or dose not given beside the values; settings: concentration not given here
In short: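 Human platelets (2×10^5/mL) in HEPES buffer with 0.5 mM EGTA and 1.5 mM CaCl2, incubated 4 min with compound in DMSO vehicle. Then given [14C]arachidonic acid and A23187 ionophore for 5 min and stopped with methanol. HHT was measured by reverse-phase HPLC. Reported as % inhibition of HHT versus vehicle, at 15 μM.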

Rattus norvegicus [11] = assay: In vivo effect on prostaglandin and leukotriene mediated production in rat pleural cavity was assessed by the inhibition of fluid volume in 5-lipoxygenase/ cyclooxygenase at dose 20 mg/kg; format: functional; in short: as §2
Rattus norvegicus [12] = assay: In vivo effect on prostaglandin and leukotriene mediated production in rat pleural cavity was assessed by the inhibition of LTE4 in 5-lipoxygenase/ cyclooxygenase at dose 20 mg/kg
Rattus norvegicus [13] = assay: In vivo effect on prostaglandin and leukotriene mediated production in rat pleural cavity was assessed by the inhibition of cell influx in 5-lipoxygenase/ cyclooxygenase at dose 20 mg/kg; format: functional; in short: as §2
Rattus norvegicus [14] = assay: In vivo effect on prostaglandin and leukotriene mediated production in rat pleural cavity was assessed by the inhibition of TXB2 in 5-lipoxygenase/ cyclooxygenase at dose 20 mg/kg; format: functional; in short: as §2

Compound `CC1(C)C(=O)N(c2ccccc2)c2ncccc21` has an inhibition in vivo at 25 mg/kg (Rattus norvegicus [1]) of 0%, an inhibition in vivo at 40 mg/kg (Rattus norvegicus [2]) of 70% and an inhibition in vivo at 40 mg/kg (Rattus norvegicus [3]) of 60%. The ED50 (Rattus norvegicus [4]) was 35.1 mg/kg, the inhibition in vivo at 25 mg/kg (Rattus norvegicus [5]) was 24% and the inhibition in vivo at 40 mg/kg (Rattus norvegicus [6]) was 54%. It also gave an inhibition [7] of 0%, an ED50 (Rattus norvegicus [8]) of 21.9 mg/kg and an LTE4 inhibition (Rattus norvegicus [9]) of 54%. For the same compound, the inhibition [10] was 0%.

In the case of `CC1(C)C(=O)N(c2ccc(F)cc2)c2ncccc21`, the inhibition in vivo at 25 mg/kg (Rattus norvegicus [1]) is reported as 0%, the inhibition in vivo at 20 mg/kg (Rattus norvegicus [11]) is reported as 43% and the LTE4 inhibition (Rattus norvegicus [12]) is reported as 36%. For the same compound, the ED50 (Rattus norvegicus [4]) was 29.5 mg/kg, the inhibition in vivo at 25 mg/kg (Rattus norvegicus [5]) was 48% and the inhibition [7] was 2%. It also gave an ED50 (Rattus norvegicus [8]) of 4.5 mg/kg, an inhibition in vivo at 20 mg/kg (Rattus norvegicus [13]) of 70% and an inhibition [10] of 0%. The inhibition in vivo at 20 mg/kg (Rattus norvegicus [14]) was 53%.
